Bioassay records deposited in PubChem by Johns Hopkins Ion Channel Center.
A selection: hits, their analogues and other compounds. The true share with any hit is near 3.7%.
KCNK9 inh = blocks the human KCNK9 two-pore domain potassium channel. AID 488922. HEK293 KCNK9, FluxOR thallium flux fluorescence; hits give low values. 310,000 tested, 1.2% active. B-score at 10 µM;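 active = ratio B-score over 3 SD below the library mean, with starting fluorescence within 5 SD of its mean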;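 also: negative B-score means less thallium flux so channel inhibition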
Kir21 inh = inhibitors of mouse Kir2.1 inward-rectifier potassium channel | B-score at 10 µM | HEK293-Kir2.1, FluxOR thallium flux fluorescence; hits give low values | 310,000 tested, 0.85% active | P35561;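 active = fluorescence ratio B-score at or below minus 3 SD of library scores, with starting-brightness B-score within 2 SD, cut at about -4.2 in these data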;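 also: channel flux triggered by added potassium and thallium sulfate stimulus; B-score of peak minus minimum fluorescence over baseline after thallium stimulus; more negative B-score means stronger Kir2.1 block with less thallium influx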
KCNQ1 block = blocks the human KCNQ1 potassium channel; B-score at 10 µM; 310,000 tested, 1.3% active; AID 2642; CHO-K1 KCNQ1, FluxOR thallium flux fluorescence; hits give high values;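 active = compounds whose thallium flux B-score, printed positive for inhibition, exceeds three library SD while starting fluorescence stays within three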;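 also: channel opened by potassium depolarization with thallium stimulus after 20 min compound exposure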
KCNK3 block = human KCNK3 channel inhibition, primary screen. 340,000 tested, 0.84% active. O14649. B-score at 10 µM. CHO-KCNK3 thallium flux, FluxOR fluorescence; hits give low values. AID 602410;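 active = B-score under library mean minus 4 SD, starting fluorescence ratio at most library mean plus 5 SD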;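 also: more negative B-score means stronger inhibition of thallium flux through KCNK3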
KCNQ1 pot = potentiators or activators of human KCNQ1 potassium channel; CHO-K1 KCNQ1, thallium flux FluxOR fluorescence; hits give high values; 310,000 tested, 0.35% active; B-score at 10 µM; P51787;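 active = fluorescence ratio B-score, a plate-corrected score, at least three library SD, with initial intensity B-score within 5 SD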
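System: Stable KCNQ1 CHO-K1 line | Incubation: 90 min dye loading and 20 min compound exposure, both at room temperature | Measure: Ratio B score | Medium: Assay buffer for compound exposure, DMSO matched across wells | Compound dosing: Single-concentration screen | Probe or stimulus: K+/Tl+ depolarizing stimulus | Measured by: Kinetic FluxOR fluorescence, 10 s baseline plus 110 s post-stimulus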
hERG protect = compounds protecting human hERG from proarrhythmic drug block | Q12809 | 310,000 tested, 0.51% active | activation (rescue from dofetilide block), less the hit threshold, % at 10 µM | CHO-hERG, FluxOR thallium flux, dofetilide IC70 present;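 active = activation above the mean of controls blocked by dofetilide plus 5 SD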;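 also: thallium influx through hERG after potassium depolarization seen as dye fluorescence rise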
Large screens that a line does not name were inactive.

CN(CC(=O)NCCc1ccc(F)cc1)Cc1cccs1	none
CC1CCCCN1Cc1c(O)ccc2c(=O)c(-c3nc4ccccc4s3)c(N)oc12 (centres undefined)	none
COc1cc(/C=N/N2C(=O)CSC2=S)cc(Br)c1O	KCNK3 block -9.36 (no result: KCNK9 inh, Kir21 inh, KCNQ1 block, KCNQ1 pot, hERG protect)
O=C(N1CCN(c2ccccn2)CC1)N1c2ccccc2Sc2ccccc21	KCNK9 inh -7.6
CC1(C)Cc2c(sc3c2c(=N)n(Cc2ccco2)c(=O)n3Cc2ccccc2)CO1	none
CN(C)CCCN(C(=O)c1ccc(S(=O)(=O)N2CCOCC2)cc1)c1nc2ccc(F)cc2s1	none
CN1CCN(Cc2ccc(Sc3ccc(Cl)cc3)c([N+](=O)[O-])c2)CC1	Kir21 inh -5.29
COc1ccc(CCNCC(O)c2ccccc2)cc1 (centres undefined)	Kir21 inh -4.9
COCCN(C(=S)Nc1cccc(C)c1)C(C)c1cccs1 (centres undefined)	none
Fc1cccc(/C=N/Nc2ccc3ccccc3n2)c1	KCNQ1 pot 58, hERG protect 10
O=[N+]([O-])c1cccc(NC(=S)NCCc2ccccc2)c1	KCNQ1 block 8
Cc1cc(C(=O)N2CCc3c([nH]c4ccccc34)C2c2cccc(Cl)c2)nn1C (centres undefined)	KCNK9 inh -7.36
CCc1cc(C(=O)OC)c(NC(=O)CN2CCN(C(=O)C3CCCO3)CC2)s1 (centres undefined)	none
O=C(N/C(=C\c1cccs1)C(=O)N1CCOCC1)c1cccs1	none
CCCCn1c(=O)nc2n(-c3ccccc3C)c3ccccc3cc-2c1=O	KCNQ1 pot 11
c1cncc(-c2nc(N3CCCCCC3)c3ccccc3n2)c1	none
CN(C)C(=O)C(CCN1CCC(O)(c2ccc(Cl)cc2)CC1)(c1ccccc1)c1ccccc1	Kir21 inh -4.9
CN1CCN(S(=O)(=O)c2ccc(Cl)s2)CC1	none
O=C(NCCN1CCOCC1)c1cn(-c2ccccc2)nc1-c1cccs1	none
CN(C)c1ccc(/C=N\NC(=S)SCN2C(=O)C3CCC(C)(C2=O)C3(C)C)cc1 (centres undefined)	none (no result: KCNK9 inh, Kir21 inh, KCNQ1 block, KCNQ1 pot, hERG protect)
COc1cccc(CN2CC(C(=O)NCC3CCOCC3)CCC2=O)c1 (centres undefined)	none
CSc1nnc(C)c(=O)n1COC(=O)c1cc(Cl)ccc1[N+](=O)[O-]	none
CC(C)C[C@@]12C(=O)N(c3cccc(Cl)c3)C(=O)N1[C@H](c1ccc(Cl)cc1)[C@@H]1C(=O)N(C3CCCCC3)C(=O)[C@@H]12	none
COc1ccc(NC(=O)CN(C)CCOc2ccc(Cl)cc2)cc1OC	none
O=C(Nc1ccccc1)c1cc(Cl)nc2ccccc12	none
O=C(c1ccncc1)N1N=C(c2ccc(Br)cc2)CC1c1ccccc1O (centres undefined)	none
O=C(CSc1nc2ccccc2nc1N1CCCCC1)N1CCN(c2ccccc2)CC1	KCNQ1 block 6
CN(N=Nc1ccc([N+](=O)[O-])cc1)c1ccccc1	none
CC1=CC(=O)N(c2ccc(C)cc2)C1c1ccc(Cl)cc1 (centres undefined)	Kir21 inh -4.5
Cc1cccc(C(=O)NNC(=S)NC(=O)c2ccccc2)c1	KCNQ1 pot 23
CN(CC(=O)Nc1cccc(F)c1)CC(=O)Nc1cccc2ccccc12	KCNK3 block -11 (no result: KCNK9 inh, Kir21 inh, KCNQ1 block, KCNQ1 pot, hERG protect)
Oc1ccccc1C1Nc2cccc3cccc(c23)N1	none
COc1ccc(Nc2nc(NCC3CCCO3)c3ccccc3n2)c(OC)c1 (centres undefined)	Kir21 inh -9.9
O=C(CCc1ccccc1Cl)Nc1cc(S(=O)(=O)N2CCOCC2)ccc1N1CCCC1	none (no result: KCNK9 inh, Kir21 inh, KCNQ1 block, KCNQ1 pot, hERG protect)
CC(C)c1nc(SCC(=O)Nc2ccc([N+](=O)[O-])cc2Br)n[nH]1	hERG protect 8.6
COc1ccc(-c2c(C)nn3c(C)cc(C)nc23)cc1	none
CC(=O)C[C@H]1c2ccccc2S(=O)(=O)N1C1CCCC1	Kir21 inh -4.8
Cc1cc(-c2ccc(C)c(S(=O)(=O)N3CCN(c4ccccn4)CC3)c2)on1	none
O=c1c2ccccc2sc2ccc(NCCCN3CCOCC3)cc12	none
